We go through two compounds from ChEMBL document CHEMBL3085682, “Santacruzamate A, a potent and selective histone deacetylase inhibitor from the Panamanian marine cyanobacterium cf. Symploca sp” (J Nat Prod, 2013).

For data set [1], the system named is HCT-116. Put plainly: Cytotoxicity against human HCT116 cells after 96 hrs by MTS-PMS assay. Type of data set: functional. A general note: Tetrazolium assays rely on reduction of a dye to a coloured formazan, in cell work by metabolically active cells.
The next data set addresses Histone deacetylase 2 (Homo sapiens, UniProt Q92769). Put plainly: Inhibition of human recombinant HDAC2 after 30 mins by fluorescence assay.
Data set [2] can be described thus: Cytotoxicity against human HDF after 72 hrs by MTS-PMS assay. As to conditions: HDF cells. The method in brief: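 Dermal fibroblasts cultured in DMEM/F-12 with 40% FBS and 1% pen/strep; 5000 cells/well allowed to adhere 24 h at 37 °C, 5% CO2, then treated in triplicate at varying concentrations for 72 h. Antiproliferative readout by MTS–PMS; GI50 fitted by nonlinear regression; SAHA positive control.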

In data set [3] the target is T1, Histone deacetylase 4 (Homo sapiens, UniProt P56524). Put plainly: Inhibition of human recombinant HDAC4 after 30 mins by fluorescence assay. An outline of the steps:
(§1)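 Human recombinant HDAC isozyme with fluorogenic kit substrate, incubated with inhibitor 30 min at 37 °C. Deacetylation stopped by developer containing trichostatin A (1 μM final), then 15 min at room temperature. Fluorescence read at excitation 360 nm, emission 460 nm; percent inhibition, IC50 from nonlinear regression over varying concentrations; SAHA control.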

Data set [4] deals with HCT-116. Put plainly: Ratio of IC50 for human HCT116 cells to IC50 for human HUT78 cells. Type of data set: functional.
Data set [5] deals with T1, Histone deacetylase 4. Put plainly: Inhibition of human recombinant HDAC4 at 1 uM after 30 mins by fluorescence assay. An outline of the steps: as §1
In a further data set the test system is HuT78. Put plainly: Cytotoxicity against human HUT78 cells after 72 hrs by MTS-PMS assay. Type of data set: functional. An outline of the steps:
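HuT-78 maintained in Iscove's modified Dulbecco's medium, 20% FBS, 1% pen/strep, 1% L-glutamine; seeded in log phase at 50 000 cells/well, held 4 h at 37 °C, 5% CO2, then dosed in triplicate over a concentration range for 72 h. MTS–PMS readout; GI50 by nonlinear regression; SAHA positive control.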

Data set [6] concerns the target T2, Protein deacetylase HDAC6 (Homo sapiens, UniProt Q9UBN7).
T2 sequence (Q9UBN7 whole entry): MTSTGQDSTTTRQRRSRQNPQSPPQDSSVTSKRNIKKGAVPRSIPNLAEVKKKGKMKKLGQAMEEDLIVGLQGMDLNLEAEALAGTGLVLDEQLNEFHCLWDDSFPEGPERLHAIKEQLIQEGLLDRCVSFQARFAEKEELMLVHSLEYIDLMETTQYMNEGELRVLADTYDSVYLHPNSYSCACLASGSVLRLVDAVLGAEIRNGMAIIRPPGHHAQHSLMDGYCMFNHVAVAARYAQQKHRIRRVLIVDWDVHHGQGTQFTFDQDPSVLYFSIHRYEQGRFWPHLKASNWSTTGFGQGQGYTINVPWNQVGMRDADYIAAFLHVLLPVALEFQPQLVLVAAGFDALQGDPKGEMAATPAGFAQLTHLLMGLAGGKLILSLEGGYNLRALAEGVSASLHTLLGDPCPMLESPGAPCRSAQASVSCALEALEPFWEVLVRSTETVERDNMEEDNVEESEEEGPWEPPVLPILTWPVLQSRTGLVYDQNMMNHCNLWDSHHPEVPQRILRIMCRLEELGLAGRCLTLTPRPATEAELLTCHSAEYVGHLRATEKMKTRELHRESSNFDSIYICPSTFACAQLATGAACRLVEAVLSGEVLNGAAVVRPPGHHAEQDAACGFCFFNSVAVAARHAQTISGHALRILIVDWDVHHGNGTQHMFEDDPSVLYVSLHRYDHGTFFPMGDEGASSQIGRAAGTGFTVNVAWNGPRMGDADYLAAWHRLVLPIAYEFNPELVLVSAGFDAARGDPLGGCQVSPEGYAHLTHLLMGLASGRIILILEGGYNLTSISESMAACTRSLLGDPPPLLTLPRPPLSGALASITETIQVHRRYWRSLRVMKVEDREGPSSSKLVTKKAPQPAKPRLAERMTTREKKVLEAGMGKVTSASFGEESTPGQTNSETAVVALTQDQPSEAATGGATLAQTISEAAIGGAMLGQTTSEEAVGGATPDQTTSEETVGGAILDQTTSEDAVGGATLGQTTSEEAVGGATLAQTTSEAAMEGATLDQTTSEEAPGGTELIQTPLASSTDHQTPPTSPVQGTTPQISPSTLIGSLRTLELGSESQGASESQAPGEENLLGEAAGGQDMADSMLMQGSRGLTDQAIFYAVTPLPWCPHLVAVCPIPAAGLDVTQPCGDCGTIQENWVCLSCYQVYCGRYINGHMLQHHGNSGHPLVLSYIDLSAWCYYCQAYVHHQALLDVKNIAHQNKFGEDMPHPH
Put plainly: Inhibition of human recombinant HDAC6 after 30 mins by fluorescence assay.

Molecules are shown by their SMILES. pIC50: −log10 of the molar value. Several values for one entry are separate records, joined by “and”; a condition that tells them apart may be missing. Equal entries are not always repeated. Activity calls are given as the source filed them. The calls are words filed in the database; no cut-off is given here.

T1 sequence (P56524 whole entry): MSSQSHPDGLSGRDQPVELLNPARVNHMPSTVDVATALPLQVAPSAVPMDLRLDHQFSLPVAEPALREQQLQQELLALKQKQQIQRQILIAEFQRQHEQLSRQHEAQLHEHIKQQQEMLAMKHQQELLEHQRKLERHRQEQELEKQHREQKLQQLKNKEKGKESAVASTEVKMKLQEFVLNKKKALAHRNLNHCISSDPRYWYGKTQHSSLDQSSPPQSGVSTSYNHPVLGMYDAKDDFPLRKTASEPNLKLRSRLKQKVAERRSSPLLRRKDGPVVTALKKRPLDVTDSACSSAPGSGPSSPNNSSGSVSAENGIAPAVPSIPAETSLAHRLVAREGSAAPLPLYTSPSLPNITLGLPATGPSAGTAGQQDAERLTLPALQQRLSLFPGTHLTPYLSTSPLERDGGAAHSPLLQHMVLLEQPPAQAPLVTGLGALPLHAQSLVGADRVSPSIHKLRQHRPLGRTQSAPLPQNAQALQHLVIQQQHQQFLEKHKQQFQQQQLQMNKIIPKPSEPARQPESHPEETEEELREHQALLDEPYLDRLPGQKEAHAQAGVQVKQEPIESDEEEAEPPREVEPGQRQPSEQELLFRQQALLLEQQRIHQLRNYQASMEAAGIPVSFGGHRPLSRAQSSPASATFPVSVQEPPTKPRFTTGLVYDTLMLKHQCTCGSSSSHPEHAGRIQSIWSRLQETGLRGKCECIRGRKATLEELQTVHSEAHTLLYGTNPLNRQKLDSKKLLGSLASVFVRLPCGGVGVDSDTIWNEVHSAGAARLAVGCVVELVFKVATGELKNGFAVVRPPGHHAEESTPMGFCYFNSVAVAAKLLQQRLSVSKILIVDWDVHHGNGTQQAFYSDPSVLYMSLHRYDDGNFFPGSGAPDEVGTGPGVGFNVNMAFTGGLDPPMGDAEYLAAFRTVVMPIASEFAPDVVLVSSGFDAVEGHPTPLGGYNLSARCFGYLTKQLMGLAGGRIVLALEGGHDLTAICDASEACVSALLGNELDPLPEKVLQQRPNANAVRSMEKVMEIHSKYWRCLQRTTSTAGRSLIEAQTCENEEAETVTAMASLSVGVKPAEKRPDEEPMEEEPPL
Histone deacetylase 2, sequence (Q92769 whole entry): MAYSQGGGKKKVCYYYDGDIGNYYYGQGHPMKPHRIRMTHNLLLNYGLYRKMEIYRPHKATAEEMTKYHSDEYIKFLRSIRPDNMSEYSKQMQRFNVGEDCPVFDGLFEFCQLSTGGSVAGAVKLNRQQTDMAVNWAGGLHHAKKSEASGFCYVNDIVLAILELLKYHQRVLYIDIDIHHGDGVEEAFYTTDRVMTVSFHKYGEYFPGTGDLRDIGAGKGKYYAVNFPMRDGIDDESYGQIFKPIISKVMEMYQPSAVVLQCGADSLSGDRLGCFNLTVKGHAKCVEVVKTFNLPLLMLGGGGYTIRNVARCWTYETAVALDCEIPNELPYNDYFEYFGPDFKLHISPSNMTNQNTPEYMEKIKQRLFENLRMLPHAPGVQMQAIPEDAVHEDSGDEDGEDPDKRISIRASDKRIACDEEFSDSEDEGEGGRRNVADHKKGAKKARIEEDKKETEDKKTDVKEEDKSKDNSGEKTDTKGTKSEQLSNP

As usually defined, the GI50 is the concentration that inhibits growth by half. One may read the pIC50 as −log10 of the IC50, conventionally taken in molar units. With `CCOC(=O)NCCCC(=O)NCCc1ccccc1`, the 50% growth inhibitory concentration (GI50) in the data set on HCT-116 [1] came to 29400 nM; in the data set on HCT-116 [1] (Homo sapiens, HCT-116, 96 h), 28300 nM; with HuT78 it was 1400 nM; in the data set on HuT78 (Homo sapiens, HuT78, 72 h) it was 1300 nM. Moreover, the pIC50 at Histone deacetylase 2 is 9.95 and 9.92; on Histone deacetylase 4 [3], below 6.00; in data set [6], 6.36. In data set [2], this compound showed a GI50 at 72 h above 100000 nM. Moreover, the “Ratio IC50” value in the data set with HCT-116 [4] turned out to be 20. In addition, the inhibition entry on Histone deacetylase 4 [5] is “Active”.
Consider `O=C(CCCC(=O)NCCc1ccccc1)NO`, for which the GI50 was found to be 2300 nM in the data set on HCT-116 [1] (Homo sapiens, HCT-116, 96 h) and 700 nM in the data set on HuT78 (Homo sapiens, HuT78, 72 h). Further, the pIC50 was 8.46 on Histone deacetylase 2, below 6.00 at Histone deacetylase 4 [3] and 6.41 in data set [6]. In data set [2], the GI50 at 72 h was above 100000 nM. Moreover, the inhibition result at Histone deacetylase 4 [5] was “Active”.
